Each structure is given as a SMILES string.

Test [1] concerns the target Potassium voltage-gated channel subfamily KQT member 2 (Mus musculus) (UniProt Q9Z351). Put plainly: Increased outward current at -40 mV mediated by mouse KCNQ2 channel expressed in Xenopus laevis oocytes at 20 uM. The format is functional, cell-based. The following applies: Oocyte. In short, it runs like this: (§1)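 Mouse KCNQ2 (mKCNQ2) currents recorded from Xenopus oocytes by two-electrode voltage clamp. Holding potential -90 mV, with about 5 s steps in +10 mV increments up to +40 mV. Records digitized at 5 kHz. Each compound applied at a single concentration (1, 5 or 20 µM) in at least 3 oocytes. Value is the mean percent change in current relative to the drug-free control (100%).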

For test [2] the target is unchanged. The test is described as follows: Increased outward current at -40 mV mediated by mouse KCNQ2 channel expressed in Xenopus laevis oocytes at 100 nM. The format is functional, cell-based. The following applies: Oocyte.
For test [3] the target is unchanged. The test is described as follows: Increased outward current at -40 mV mediated by mouse KCNQ2 channel expressed in Xenopus laevis oocytes at 1 uM. The format is functional, cell-based. The following applies: Oocyte. The method in brief:
as §1

For test [4] the target is unchanged. Put plainly: Increased outward current at -40 mV mediated by mouse KCNQ2 channel expressed in Xenopus laevis oocytes at 20 uM; Insoluble. The format is functional, cell-based. The following applies: Oocyte. The method in brief:
as §1

Test [5] has the same target. Put plainly: Increased outward current at -40 mV mediated by mouse KCNQ2 channel expressed in Xenopus laevis oocytes at 5 uM; Insoluble. The format is functional, cell-based. The following applies: Oocyte. In short, it runs like this: as §1
For test [6], the target named is Potassium voltage-gated channel subfamily KQT member 2 (Mus musculus, UniProt Q9Z351). Put plainly: Increased outward current at -40 mV mediated by mouse KCNQ2 channel expressed in Xenopus laevis oocytes. The format is functional, cell-based, Oocyte.
Potassium voltage-gated channel subfamily KQT member 2, sequence (Q9Z351 whole entry): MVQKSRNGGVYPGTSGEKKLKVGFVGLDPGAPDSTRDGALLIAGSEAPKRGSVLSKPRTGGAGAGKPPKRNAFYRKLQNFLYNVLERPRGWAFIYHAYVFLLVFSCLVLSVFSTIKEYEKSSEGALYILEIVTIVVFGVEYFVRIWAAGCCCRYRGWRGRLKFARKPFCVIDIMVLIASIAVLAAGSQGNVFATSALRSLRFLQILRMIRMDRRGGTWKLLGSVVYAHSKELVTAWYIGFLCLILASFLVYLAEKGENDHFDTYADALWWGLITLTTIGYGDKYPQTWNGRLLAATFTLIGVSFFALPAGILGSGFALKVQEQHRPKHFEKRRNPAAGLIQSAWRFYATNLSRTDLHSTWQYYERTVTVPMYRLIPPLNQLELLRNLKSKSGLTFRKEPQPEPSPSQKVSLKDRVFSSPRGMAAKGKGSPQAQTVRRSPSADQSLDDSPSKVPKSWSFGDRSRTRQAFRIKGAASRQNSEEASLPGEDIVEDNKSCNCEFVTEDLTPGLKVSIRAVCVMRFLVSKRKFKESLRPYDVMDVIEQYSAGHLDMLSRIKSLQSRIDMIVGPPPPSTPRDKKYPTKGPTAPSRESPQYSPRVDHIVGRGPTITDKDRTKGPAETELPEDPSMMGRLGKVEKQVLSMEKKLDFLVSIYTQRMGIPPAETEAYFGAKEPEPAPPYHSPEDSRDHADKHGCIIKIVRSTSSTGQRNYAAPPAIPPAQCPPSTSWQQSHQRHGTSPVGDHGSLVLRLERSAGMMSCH

Potassium voltage-gated channel subfamily KQT member 2 (Mus musculus), sequence (Q9Z351 whole entry): as above

With `Nc1c(O)nc2ccc(C(F)(F)F)cc2c1Cc1cc(Cl)ccc1O`, the Increase in test [1] was 122%.
Same read-out and setting: with `COc1ccc(Cl)cc1Cc1c(NS(=O)(=O)C(F)(F)F)c(O)nc2ccc(C(F)(F)F)cc12` the figure was 231%; with `COc1ccccc1Cc1c(NS(=O)(=O)C(F)(F)F)c(O)nc2cc(C(F)(F)F)ccc12`, 254%.
The compound `CCOC(=O)Nc1ccc(NCc2ccc(F)cc2)cc1N` displayed an Increase in test [1] of 269%.
With `Nc1c(O)nc2ccccc2c1Cc1ccccc1`, in test [1], the Increase is 103%.
`O=S(=O)(Nc1c(O)nc2ccc(C(F)(F)F)cc2c1Cc1cc(Cl)ccc1O)C(F)(F)F`: the Increase in test [2] worked out at 143%; in test [3], 217%; in test [1], 284%.
With `O=S(=O)(Nc1c(O)nc2cc(C(F)(F)F)ccc2c1Cc1cccc(Cl)c1)C(F)(F)F`, the Increase in test [1] stood at 220%.
Take `Nc1c(O)nc2cc(C(F)(F)F)ccc2c1Cc1cc(Cl)ccc1O`: the Increase is 89% in test [3], “Insoluble” in test [4] and “Insoluble” in test [5].
As a reminder, the EC50 is the concentration at which the effect is half-maximal. Low values mean higher potency in that assay, high ones lower potency in that assay. `O=c1[nH]c2ccc(C(F)(F)F)cc2c(Cc2cc(Cl)ccc2O)c1NS(=O)(=O)C(F)(F)F` registered an EC50 in test [6] of 663 nM.
Compound `O=S(=O)(Nc1c(O)nc2ccccc2c1Cc1ccccc1)C(F)(F)F` came in with an Increase in test [1] of 131%.
In the case of `O=S(=O)(Nc1c(O)nc2cc(C(F)(F)F)ccc2c1Cc1ccccc1O)C(F)(F)F`, the Increase in test [1] stood at 277%.
Still for that read-out and setting: next, `O=S(=O)(Nc1c(O)nc2cc(C(F)(F)F)ccc2c1Cc1ccccc1)C(F)(F)F`: 223%.
With `O=S(=O)(Nc1c(O)nc2cc(C(F)(F)F)ccc2c1Cc1cc(Cl)ccc1O)C(F)(F)F`, the Increase in test [3] turned out to be 190%; in test [1] it was 271%.

Values taken from ChEMBL document CHEMBL1148224, “The synthesis and structure-activity relationships of 3-amino-4-benzylquinolin-2-ones; discovery of novel KCNQ2 channel openers” (Bioorg Med Chem Lett, 2004).
